Test results taken from ChEMBL document CHEMBL4622986, “Synthesis and Anti-HCV Activity of Sugar-Modified Guanosine Analogues: Discovery of AL-611 as an HCV NS5B Polymerase Inhibitor for the Treatment of Chronic Hepatitis C” (J Med Chem, 2020).
Calls of active or inactive are those of the source. No cut-off for these calls is given here.

Columns and labels:
[1] = biological target: RNA-directed RNA polymerase (Hepacivirus hominis) (UniProt O39930); assay: Inhibition of HCV NS5B RNA-dependent RNA polymerase 10-mer elongation complex assessed as chain termination of RNA synthesis by measuring reduction in 20-mer RNA product formation at 100 uM incubated for 1 min in presence of UTP and ATP by polyacrylamide gel based method
Chain of RNA-directed RNA polymerase (Hepacivirus hominis) (O39930 1-591): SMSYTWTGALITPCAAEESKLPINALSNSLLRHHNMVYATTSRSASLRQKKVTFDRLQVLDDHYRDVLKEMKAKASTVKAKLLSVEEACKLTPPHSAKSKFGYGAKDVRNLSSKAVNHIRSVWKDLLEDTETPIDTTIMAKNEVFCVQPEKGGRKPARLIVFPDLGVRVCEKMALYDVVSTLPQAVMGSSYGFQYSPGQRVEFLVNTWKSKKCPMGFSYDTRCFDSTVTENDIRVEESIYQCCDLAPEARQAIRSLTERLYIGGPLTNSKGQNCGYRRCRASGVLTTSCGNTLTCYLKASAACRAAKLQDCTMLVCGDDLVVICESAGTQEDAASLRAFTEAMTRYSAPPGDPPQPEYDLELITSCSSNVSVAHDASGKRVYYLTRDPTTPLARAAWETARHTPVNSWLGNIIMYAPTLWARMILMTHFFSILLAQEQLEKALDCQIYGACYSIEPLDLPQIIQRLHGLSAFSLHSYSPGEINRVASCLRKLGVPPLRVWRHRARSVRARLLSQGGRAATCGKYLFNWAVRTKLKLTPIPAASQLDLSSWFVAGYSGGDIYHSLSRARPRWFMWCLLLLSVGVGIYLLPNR
How it was run: (§1)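 The NS5B elongation complex was built from 6.5 μM NS5B, 20 μM pGG, 20 μM 20-nt RNA template, 25 μM ATP and 12.5 μM GTP (pH 7.0 buffer, 2 h, 30 °C), giving a 9-mer. It was extended to a 10-mer with 33P-CTP for 30 s, then pelleted, washed and resuspended. The complex was elongated with 100 μM of each NTP in 40 mM Tris pH 7.4, 150 mM NaCl, 2 mM MgCl2 and 5 mM DTT for 1 min at 30 °C. Products were resolved on 22.5% urea PAGE and quantified by phosphorimager.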

DNA polymerase beta = DNA polymerase beta (Homo sapiens, UniProt P06746); assay: Inhibition of human DNA polymerase beta at 100 uM using calf DNA as substrate by microbeta scintillation counting method relative to control; details: human DNA polymerase beta enzyme, probe calf DNA
How it was run: (§2)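 Activated calf thymus DNA served as template for each polymerase, in 50 mM Tris-HCl pH 8.0, 60 mM KCl, 5 mM MgCl2 and 4 mM DTT with 2 μM each of dCTP, dATP and dGTP plus 2.5 μCi 3H-dTTP. Test NTP was at 100 μM. DNA products were precipitated with 20% TCA and counted by microplate scintillation. Results are reported as percent inhibition with standard deviation.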

[2] = biological target: RNA-directed RNA polymerase (Hepacivirus hominis) (UniProt O39930); assay: Inhibition of HCV NS5B RNA-dependent RNA polymerase 10-mer elongation complex assessed as chain termination of RNA synthesis by measuring reduction in 11-mer RNA product formation at 100 uM incubated for 1 min by polyacrylamide gel based method; how it was run: as §1
[3] = Inhibition of RNA polymerase 2 in human HeLa cell nuclear extract assessed as reduction in RNA transcription by polyacrylamide gel electrophoresis method; format: cell-based
How it was run: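 In vitro transcription used HeLa cell nuclear extract. RNA products were resolved on 6% TBE-urea polyacrylamide gels.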

Homo sapiens = species on record: Homo sapiens; assay: Substrate activity at human mitochondrial RNA polymerase assessed as nucleotide incorporation into RNA at 100 uM using [33P]-labeled 5'-UUUUGCCGCGCC-3' and 3'-CGGCGCGGCACGTAAGGG-5' RNA/DNA primer/template by polyacrylamide gel electrophoresis method
How it was run: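 Single-turnover conditions: 100 nM 33P-labelled RNA/DNA primer/template with 320 nM human mitochondrial RNA polymerase in excess. Each NTP was tested at 100 μM. ATP, UTP and CTP gauged misincorporation opposite the templating CMP. Products were run on 22.5% TBE-urea sequencing gels and bands quantified by phosphorimager.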

[4] = biological target: RNA-directed RNA polymerase (Hepacivirus hominis, UniProt O39930); assay: Inhibition of HCV NS5B RNA-dependent RNA polymerase activity assessed as reduction in radiolabeled ribonucleotide monophosphates incorporation into RNA using cIRES template measured after 2 hrs by microscintillation counting method
Chain of RNA-directed RNA polymerase (O39930 whole entry): as the sequence (O39930 1-591) above
How it was run: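 Reactions contained 100 nM NS5B, 50 nM cIRES RNA template, 1 μM tritiated CTP, 1 μM ATP, 1 μM GTP and 0.5 μM UTP in 40 mM Tris-HCl pH 8.0, 20 mM NaCl, 3 mM DTT and 4 mM MgCl2, with serially diluted inhibitor. Incubation was 2 h at 30 °C, then TCA precipitation and scintillation counting of acid-insoluble RNA. Values are the mean of n ≥ 2 determinations.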

DNA polymerase alpha = biological target: T1, DNA polymerase alpha (Homo sapiens, UniProt P09884); assay: Inhibition of human DNA polymerase alpha at 100 uM using calf DNA as substrate by microbeta scintillation counting method relative to control; details: human DNA polymerase alpha enzyme, probe calf DNA; how it was run: as §2
T1 sequence (P09884 whole entry): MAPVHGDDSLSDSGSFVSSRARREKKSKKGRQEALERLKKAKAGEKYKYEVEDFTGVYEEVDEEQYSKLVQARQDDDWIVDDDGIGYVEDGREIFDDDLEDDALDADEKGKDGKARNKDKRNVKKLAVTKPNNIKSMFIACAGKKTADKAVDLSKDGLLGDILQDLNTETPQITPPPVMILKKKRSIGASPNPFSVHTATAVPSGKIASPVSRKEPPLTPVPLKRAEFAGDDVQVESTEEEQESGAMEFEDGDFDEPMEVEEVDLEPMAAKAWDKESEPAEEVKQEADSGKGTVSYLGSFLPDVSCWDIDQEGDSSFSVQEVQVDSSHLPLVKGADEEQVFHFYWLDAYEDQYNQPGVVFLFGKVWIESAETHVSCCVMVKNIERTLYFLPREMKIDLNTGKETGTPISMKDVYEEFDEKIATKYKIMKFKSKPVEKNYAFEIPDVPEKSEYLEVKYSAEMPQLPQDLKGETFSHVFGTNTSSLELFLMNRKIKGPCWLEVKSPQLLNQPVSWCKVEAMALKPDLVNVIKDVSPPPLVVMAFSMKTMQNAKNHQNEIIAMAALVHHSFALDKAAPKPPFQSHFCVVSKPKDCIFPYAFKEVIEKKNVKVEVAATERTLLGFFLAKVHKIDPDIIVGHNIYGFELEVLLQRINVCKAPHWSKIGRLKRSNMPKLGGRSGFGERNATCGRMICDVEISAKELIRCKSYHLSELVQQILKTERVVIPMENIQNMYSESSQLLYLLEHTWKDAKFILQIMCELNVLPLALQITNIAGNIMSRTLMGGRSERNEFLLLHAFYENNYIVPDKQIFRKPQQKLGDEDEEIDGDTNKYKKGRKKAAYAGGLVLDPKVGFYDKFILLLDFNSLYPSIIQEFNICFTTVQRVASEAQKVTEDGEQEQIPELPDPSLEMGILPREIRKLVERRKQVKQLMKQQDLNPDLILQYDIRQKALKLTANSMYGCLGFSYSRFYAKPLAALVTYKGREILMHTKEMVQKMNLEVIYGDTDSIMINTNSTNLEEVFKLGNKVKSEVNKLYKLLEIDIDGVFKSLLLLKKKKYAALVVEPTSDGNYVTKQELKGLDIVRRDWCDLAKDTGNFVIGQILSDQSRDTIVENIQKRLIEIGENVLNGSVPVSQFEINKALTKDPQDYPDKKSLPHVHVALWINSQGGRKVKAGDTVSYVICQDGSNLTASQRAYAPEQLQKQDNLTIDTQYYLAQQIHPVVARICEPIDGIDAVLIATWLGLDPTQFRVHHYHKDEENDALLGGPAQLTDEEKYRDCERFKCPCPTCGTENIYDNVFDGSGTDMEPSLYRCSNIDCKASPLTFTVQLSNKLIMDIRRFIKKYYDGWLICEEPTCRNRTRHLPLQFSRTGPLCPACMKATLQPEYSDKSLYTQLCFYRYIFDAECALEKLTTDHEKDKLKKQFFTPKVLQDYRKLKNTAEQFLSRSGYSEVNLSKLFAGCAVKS

DNA polymerase gamma = assay: Inhibition of human DNA polymerase gamma at 100 uM using calf DNA as substrate by microbeta scintillation counting method relative to control; details: human DNA polymerase gamma enzyme, probe calf DNA; how it was run: as §2
[5] = Prodrug activation in Beagle dog assessed as [[(2S,3S,4R,5R)-5-(2-amino-6-oxo-1H-purin-9-yl)-2,4-difluoro-3-hydroxy-4-methyl-tetrahydrofuran-2-yl]methoxy-hydroxy-phosphoryl]phosphono hydrogen phosphate metabolite formation in liver at 9.69 mg/kg, po measured at 4 hrs post dose by LC-MS/MS analysis; format: ADME, organism-based, Canis lupus familiaris; details: in vivo
How it was run: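 Male non-naïve beagle dogs (n=2 per time point), fasted overnight, single oral dose of 9.69 mg/kg (5 mg/kg parent nucleoside equivalent) as a solution in 40% PEG400 in water. Animals anesthetized with pentobarbital before liver collection. Liver NTP measured by negative-ion LC-MS/MS against standards spiked into blank liver homogenate.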

[6] = Prodrug activation in human hepatocytes assessed as [[(2S,3S,4R,5R)-5-(2-amino-6-oxo-1H-purin-9-yl)-2,4-difluoro-3-hydroxy-4-methyl-tetrahydrofuran-2-yl]methoxy-hydroxy-phosphoryl]phosphono hydrogen phosphate metabolite formation per million cells at 50 uM incubated for 24 hrs by LC-MS/MS analysis; format: ADME, cell-based, Hepatocyte
How it was run: (§3)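 Primary human hepatocytes (1.5-2 million cells/well) acclimated overnight at 37 °C, 5% CO2, then incubated 24 h with 50 μM extracellular compound. Cells washed with cold 0.9% NaCl and lysed in 70/30 methanol/water. Extract dried and reconstituted, then analysed by LC-MS/MS with an internal standard; reported as pmol per million cells.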

Hepatitis C virus = assay: Antiviral activity against HCV con1 subgenomic replicon infected in human HuH7 cells assessed as reduction in viral RNA level by qRT-PCR analysis; format: functional, organism-based, Hepacivirus hominis; details: isolate Con1, Huh-7
How it was run: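 Huh-7 cells carrying a subgenomic Con1 HCV replicon (neomycin phosphotransferase, kept under 0.25 mg/ml G418) were exposed to serially diluted compound in DMEM with 2% FBS and 0.5% DMSO, without G418, at 37 °C. Total RNA was extracted and HCV RNA copies were measured by multiplex QRT-PCR (Taqman). EC50 was obtained by 4-parameter curve fit.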

[7] = Prodrug activation in human hepatocytes assessed as nucleoside monophosphate metabolite formation per million cells incubated for 24 hrs; format: ADME, cell-based, Hepatocyte; how it was run: as §3
[8] = Selectivity index, ratio of CC50 for human HuH7 cells infected with HCV con1 subgenomic replicon to EC50 for HCV con1 subgenomic replicon; format: toxicity; details: read-out: Ratio CC50/EC50
How it was run: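 Ratio of CC50 (CellTiter-Blue viability after 3 days) to EC50 (HCV RNA by QRT-PCR). Both were measured in Huh-7 Con1 subgenomic replicon cells in DMEM with 2% FBS and 0.5% DMSO at 37 °C.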

[9] = Cytotoxicity against human HuH7 cells infected with HCV con1 subgenomic replicon assessed as reduction in cell viability measured after 3 days by CellTiter-blue cell viability assay; format: cell-based, Huh-7
How it was run: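 Run in the replicon-bearing Huh-7 cells under the same settings as the antiviral read (DMEM, 2% FBS, 0.5% DMSO, no G418, 37 °C). After 3 days of treatment, viability was read with CellTiter-Blue and CC50 was derived by curve fitting.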

[10] = Cytotoxicity against human U937 cells incubated for 8 days by cellTiter-Glo assay; format: cell-based, U-937
How it was run: (§4)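 Cells (1×10^5/well) on collagen I-coated wells, first kept 8 days in recommended medium without drug, then exposed to compound for 8 days with refeeding every other day. Viability read by CellTiter-Glo luminescence; CC50 derived by curve fitting.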

[11] = Cytotoxicity against human HeLa cells incubated for 8 days by cellTiter-Glo assay; format: cell-based; how it was run: as §4
[12] = Cytotoxicity against human MT4 cells incubated for 8 days by cellTiter-Glo assay; format: cell-based; how it was run: as §4
[13] = Cytotoxicity against human A549 cells incubated for 8 days by cellTiter-Glo assay; format: cell-based; how it was run: as §4
[14] = Cytotoxicity against human HuH7 cells incubated for 8 days by cellTiter-Glo assay; format: cell-based, Huh-7; how it was run: as §4
[15] = Cytotoxicity against human HepG2 cells incubated for 8 days by cellTiter-Glo assay; format: cell-based; how it was run: as §4

inhibition [1]	inhibition at 100 µM (DNA polymerase beta) [%]	inhibition [2]	IC50 [3] [µM]	Activity (Homo sapiens)	IC50 [4] [nM]	inhibition at 100 µM (DNA polymerase alpha) [%]	inhibition at 100 µM (DNA polymerase gamma) [%]	Structure (SMILES)	Drug metabolism [5] [µM]	Drug metabolism [6] [pmol]	EC50 (Hepatitis C virus) [nM]	Drug metabolism [7] [pmol]	selectivity ratio [8]	CC50 at 72 h [9] [µM]	CC50 at 192 h [10] [nM]	CC50 at 192 h [11] [µM]	CC50 at 192 h [12] [nM]	CC50 at 192 h [13] [µM]	CC50 at 192 h [14] [nM]	CC50 at 192 h [15] [nM]
Active	16.3	inactive	> 100	inactive	160	73.2	29.8	C[C@]1(F)[C@H](n2cnc3c(=O)[nH]c(N)nc32)O[C@](F)(COP(=O)(O)OP(=O)(O)OP(=O)(O)O)[C@H]1O												
								CCOc1nc(N)nc2c1ncn2[C@@H]1O[C@](F)(CO[P@](=O)(N[C@@H](C)C(=O)OC(C)C)Oc2ccccc2)[C@@H](O)[C@@]1(C)F	6.33	174	57	67.1	> 1700	> 100						
								CCOc1nc(N)nc2c1ncn2[C@@H]1O[C@H](COP(=O)(N[C@@H](C)C(=O)OCC(C)(C)C)Oc2cccc3ccccc23)[C@@H](O)[C@@]1(C)O (some centres undefined)			348		47.1	16.4	170	13.4	960	7.8	350	1500
								CCOc1nc(N)nc2c1ncn2[C@@H]1O[C@](F)(CO[P@@](=O)(N[C@@H](C)C(=O)OC(C)C)Oc2ccccc2)[C@@H](O)[C@@]1(C)F	22.3	321	5	105	> 20000	> 100						
